Source: ChEMBL document CHEMBL1125354, “Analogs of CCK incorporating conformationally constrained replacements for Asp32” (J Med Chem, 1992)
*1 amine or outer side, *2 acyl side, *3 side chain or, on linkers, in order; H or OH if unused. Where a SMILES comes first, the peptide text is derived from it. Side-chain parts run from the residue outwards. [ ]: non-standard residue; d: D form. The star is where a group is joined. ξ: configuration not given here. Thz(5,5-Me2) = CC1(C)SCN[C@@H]1C(=O)O; NMeF = CN[C@@H](Cc1ccccc1)C(=O)O; NH(2-Me-phenyl) = Cc1ccccc1N*; ξF = NC(Cc1ccccc1)C(=O)O; Boc = CC(C)(C)OC(=O)*; CO = O=C([*:1])[*:2]

What was measured:
[1] = biological target: T1, Cholecystokinin receptor type A (Rattus norvegicus, UniProt P30551); assay: Concentration inhibiting [3H]propionyl-CCK-8 binding to cholecystokinin type A receptor of rat pancreatic membranes.
T1 sequence (P30551 whole entry): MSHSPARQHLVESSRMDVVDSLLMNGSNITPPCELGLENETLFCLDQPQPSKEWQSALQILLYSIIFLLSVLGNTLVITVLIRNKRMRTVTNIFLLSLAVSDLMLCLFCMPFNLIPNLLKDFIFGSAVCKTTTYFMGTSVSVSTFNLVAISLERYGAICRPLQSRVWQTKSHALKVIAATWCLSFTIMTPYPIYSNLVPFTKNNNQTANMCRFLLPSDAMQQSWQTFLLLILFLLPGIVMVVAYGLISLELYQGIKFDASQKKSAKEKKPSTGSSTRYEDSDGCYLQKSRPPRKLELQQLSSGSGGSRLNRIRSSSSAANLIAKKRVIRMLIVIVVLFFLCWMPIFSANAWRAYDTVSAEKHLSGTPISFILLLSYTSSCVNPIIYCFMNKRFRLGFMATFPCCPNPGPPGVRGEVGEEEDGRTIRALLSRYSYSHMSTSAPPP
How it was run: (§1)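 Solubilized membranes from fresh pancreas of fasted rats (CCK-A). Competition against [3H]propanoyl-CCK-8. Nonspecific binding defined with 1 μM native CCK-8 and subtracted. IC50 is the concentration inhibiting 50% of total specific binding, from log-probit analysis. Actives confirmed in duplicate experiments.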

[2] = biological target: T2, Gastrin/cholecystokinin type B receptor (Bos taurus, UniProt P79266); assay: Concentration inhibiting [3H]propionyl-CCK-8 binding to cholecystokinin type B receptor of bovine striatum.; type: tissue-based
T2 sequence (P79266 whole entry): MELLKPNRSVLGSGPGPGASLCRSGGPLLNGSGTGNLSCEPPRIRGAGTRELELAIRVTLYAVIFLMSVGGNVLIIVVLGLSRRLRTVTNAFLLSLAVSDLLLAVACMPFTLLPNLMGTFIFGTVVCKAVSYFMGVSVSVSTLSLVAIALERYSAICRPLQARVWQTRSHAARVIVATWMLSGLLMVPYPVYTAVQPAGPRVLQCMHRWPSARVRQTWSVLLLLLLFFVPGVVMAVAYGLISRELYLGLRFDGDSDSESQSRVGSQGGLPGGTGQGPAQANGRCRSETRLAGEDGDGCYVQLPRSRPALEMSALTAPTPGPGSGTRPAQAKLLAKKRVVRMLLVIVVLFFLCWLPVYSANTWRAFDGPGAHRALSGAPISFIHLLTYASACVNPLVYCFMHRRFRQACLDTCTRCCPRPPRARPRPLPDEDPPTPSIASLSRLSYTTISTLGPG
How it was run: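 CCK-B binding used solubilized bovine striatal membranes and [3H]propanoyl-CCK-8 displacement. Nonspecific binding was taken with 1 μM native CCK-8 and subtracted. IC50, the concentration giving 50% inhibition of total specific binding, was obtained by log-probit analysis. Actives were confirmed in duplicate experiments.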

Rattus norvegicus [3] = assay: Dose required to inhibit the food intake by 50% in rats at a dose of 320 ug/kg ip; type: functional
How it was run: (§2)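 Male Sprague–Dawley rats (200–250 g), meal-fed. "1-2-1": trained 4–5 days on two 1-h meals 2 h apart; ip dosing 15 min before first meal, n=5–6. "Overnight fasted": n=5–7, ip vehicle or drug, food offered 1 h. Intake as % of saline control over first hour; t-test vs control; ED50 by log-probit.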

Rattus norvegicus [4] = assay: Suppression of food intake in rats when administered intraperitoneally; type: functional; how it was run: as §2
[5] = biological target: T1, Cholecystokinin receptor type A; assay: Inhibitory activity against cholecystokinin type A receptor from rat pancreas binding assay; how it was run: as §1
Rattus norvegicus [6] = assay: Dose required to inhibit the food intake by 50% in rats after intraperitoneal administration; type: functional; conditions: ip; how it was run: as §2

IC50 [1] [nM] | IC50 [2] [nM] | IC50 [5] [nM] | SMILES | ED50 (Rattus norvegicus [3]) [mg/kg] | also measured
314 | 6160 | – | CSCC[C@H](NC(=O)[C@H](Cc1ccc(OS(=O)(=O)O)cc1)NC(C)=O)C(=O)NCC(=O)N[C@@H](Cc1c[nH]c2ccccc12)C(=O)N[C@@H](CCSC)C(=O)N1CSC(C)(C)[C@@H]1C(=O)N[C@@H](Cc1ccccc1)C(N)=O [listing 1 of 2 here] | – | –
– | – | – | CSCC[C@H](NC(=O)[C@H](Cc1ccc(OS(=O)(=O)O)cc1)NC(C)=O)C(=O)NCC(=O)N[C@@H](Cc1c[nH]c2ccccc12)C(=O)N[C@@H](CCSC)C(=O)N1CSC(C)(C)[C@@H]1C(=O)N[C@@H](Cc1ccccc1)C(N)=O [listing 2 of 2 here] | > 0.32 | Control (Rattus norvegicus [4]): 66%
0.05 | 2310 | – | CSCC[C@H](NC(=O)[C@H](Cc1ccc(OS(=O)(=O)O)cc1)NC(C)=O)C(=O)NCC(=O)N[C@@H](Cc1c[nH]c2ccccc12)C(=O)N[C@@H](CCSC)C(=O)N1CSC(C)(C)[C@H]1C(=O)N[C@@H](Cc1ccccc1)C(N)=O [listing 1 of 2 here] | – | –
– | – | – | CSCC[C@H](NC(=O)[C@H](Cc1ccc(OS(=O)(=O)O)cc1)NC(C)=O)C(=O)NCC(=O)N[C@@H](Cc1c[nH]c2ccccc12)C(=O)N[C@@H](CCSC)C(=O)N1CSC(C)(C)[C@H]1C(=O)N[C@@H](Cc1ccccc1)C(N)=O [listing 2 of 2 here] | 0.0044 | –
– | – | 0.05 | Cc1ccccc1NC(=O)NCCCC[C@H](NC(=O)[C@H](Cc1c[nH]c2ccccc12)NC(=O)OC(C)(C)C)C(=O)N[C@@H](CC(=O)O)C(=O)N(C)[C@@H](Cc1ccccc1)C(N)=O (Boc-WK([CO-NH(2-Me-phenyl)])D[NMeF]-NH2) | – | –
– | – | 59 | Cc1ccccc1NC(=O)NCCCC[C@H](NC(=O)[C@H](Cc1c[nH]c2ccccc12)NC(=O)OC(C)(C)C)C(=O)N1CSC(C)(C)[C@H]1C(=O)NC(Cc1ccccc1)C(N)=O (stereo not given in full) (Boc-WK([CO-NH(2-Me-phenyl)])[Thz(5,5-Me2)][ξF]-NH2) | – | ED50 (Rattus norvegicus [6]): 0.085 mg/kg
